Measurements taken from ChEMBL document CHEMBL1141931, “Synthesis and evaluation of new antimalarial phenylurenyl chalcone derivatives” (J Med Chem, 2005).

Experiments:
Plasmodium falciparum [1] = assay: Inhibitory concentration against Plasmodium falciparum; format: functional, organism-based
How it was run: (§1)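 Chloroquine-resistant P. falciparum cultures were exposed to a range of compound concentrations for 48 h, starting at the ring stage. New ring forms were counted by FACS (flow cytometry), and parasitemia was compared with untreated controls to derive IC50.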

Falcipain 2 [2] = target: T1, Falcipain 2 (Plasmodium falciparum, UniProt Q9N6S8); assay: Inhibitory concentration against recombinant Falcipain-2
T1 sequence (Q9N6S8 whole entry): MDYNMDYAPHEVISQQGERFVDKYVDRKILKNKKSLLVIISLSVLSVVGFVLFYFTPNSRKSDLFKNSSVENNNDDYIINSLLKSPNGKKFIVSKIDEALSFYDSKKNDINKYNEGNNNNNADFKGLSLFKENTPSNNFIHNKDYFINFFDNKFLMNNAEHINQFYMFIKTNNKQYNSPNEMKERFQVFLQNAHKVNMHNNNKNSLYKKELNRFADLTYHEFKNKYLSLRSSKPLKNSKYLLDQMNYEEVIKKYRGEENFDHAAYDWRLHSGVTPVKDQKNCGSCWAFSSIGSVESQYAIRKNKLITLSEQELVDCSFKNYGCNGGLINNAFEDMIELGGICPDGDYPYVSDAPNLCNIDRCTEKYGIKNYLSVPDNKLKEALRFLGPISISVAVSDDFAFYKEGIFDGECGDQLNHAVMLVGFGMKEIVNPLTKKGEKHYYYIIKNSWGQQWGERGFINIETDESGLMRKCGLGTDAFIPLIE

Plasmodium falciparum [3] = assay: Inhibitory concentration against Plasmodium falciparum in FACS; format: functional, organism-based; how it was run: as §1
Mus musculus [4] = species on record: Mus musculus; assay: Inhibition of hemoglobin hydrolysis in mice (Mus musculus) infected with Plasmodium berghei at 5 uM; format: functional
Falcipain 2 [5] = target: T1, Falcipain 2; assay: Inhibitory concentration against falcipain-2; No significant effect impaired solubility
[6] = target: T2, Histidine-rich protein PFHRP-II (Plasmodium falciparum) (UniProt P05227); details: Plasmodium berghei; 100 uM
T2 sequence (whole entry): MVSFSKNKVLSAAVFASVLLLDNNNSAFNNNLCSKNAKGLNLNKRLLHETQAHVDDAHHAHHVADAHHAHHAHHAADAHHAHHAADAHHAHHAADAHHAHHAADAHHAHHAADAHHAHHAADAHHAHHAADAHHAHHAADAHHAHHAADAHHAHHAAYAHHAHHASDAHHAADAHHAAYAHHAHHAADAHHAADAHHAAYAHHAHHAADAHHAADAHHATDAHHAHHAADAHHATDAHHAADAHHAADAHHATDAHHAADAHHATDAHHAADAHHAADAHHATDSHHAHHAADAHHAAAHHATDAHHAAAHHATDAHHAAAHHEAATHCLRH

Mus musculus [7] = species on record: Mus musculus; assay: Inhibition of hemoglobin hydrolysis in mice (Mus musculus) infected with Plasmodium berghei at 100 uM; format: functional
Mus musculus [8] = species on record: Mus musculus; assay: Inhibition of hemoglobin hydrolysis in mice (Mus musculus) infected with Plasmodium berghei at 10 uM; format: functional

IC50 (Plasmodium falciparum [1])	Structure (SMILES)	further results
> 10 µM	COc1cccc(/C=C/C(=O)c2cccc(NC(=O)Nc3ccccc3)c2)c1OC	
	CC(C)C[C@H](NC(=O)[C@H]1O[C@@H]1C(=O)O)C(=O)NCCCCN=C(N)N [E-64]	IC50 (Falcipain 2 [2]): 0.058 µM; IC50 (Plasmodium falciparum [3]): 2.5 µM
> 10 µM	O=C(Nc1ccccc1)Nc1cccc(C(=O)/C=C/c2ccc(F)cc2)c1	
> 10 µM	COc1ccc(/C=C/C(=O)c2ccc(NC(=O)Nc3ccccc3)cc2)cc1	
> 10 µM	O=C(Nc1ccccc1)Nc1cccc(C(=O)/C=C/c2ccc(F)cc2F)c1	
> 10 µM	CN(C)c1ccc(/C=C/C(=O)c2cccc(NC(=O)Nc3ccccc3)c2)cc1	
> 10 µM	Cc1ccc(/C=C/C(=O)c2ccc(NC(=O)Nc3ccc(Cl)cc3)cc2)cc1	
> 10 µM	COc1ccc(NC(=O)Nc2ccc(C(=O)/C=C/c3ccccc3)cc2)cc1	
> 10 µM	COc1ccc(/C=C/C(=O)c2cccc(NC(=O)Nc3ccccc3)c2)cc1OC	
	O=C(Nc1ccc(Cl)cc1)Nc1ccc(C(=O)/C=C/c2ccc(Cl)cc2Cl)cc1	Inhibition (Mus musculus [4]): 60.31%; IC50 (Falcipain 2 [2]): 2.5 µM; IC50 (Plasmodium falciparum [3]): 5 µM
> 10 µM	O=C(Nc1ccccc1)Nc1ccc(C(=O)/C=C/c2ccc(Cl)cc2)cc1	
	O=C(Nc1ccccc1)Nc1cccc(C(=O)/C=C/c2ccc(Cl)cc2Cl)c1	Inhibition (Mus musculus [4]): 60.72%; IC50 (Falcipain 2 [5]): No significant effect; IC50 (Plasmodium falciparum [3]): 2.14 µM
	COc1cc(/C=C/C(=O)c2ccc(NC(=O)Nc3ccc(Cl)cc3)cc2)cc(OC)c1OC	IC50 (Falcipain 2 [2]): 1.8 µM; IC50 (Plasmodium falciparum [3]): 3 µM
> 10 µM	COc1ccc(NC(=O)Nc2ccc(C(=O)/C=C/c3ccc(OC)cc3OC)cc2)cc1	
> 10 µM	COc1ccc(/C=C/C(=O)c2ccc(NC(=O)Nc3ccc(OC)cc3)cc2)cc1	
> 10 µM	O=C(Nc1ccc(Cl)cc1)Nc1ccc(C(=O)/C=C/c2ccc(F)cc2)cc1	
	O=C(Nc1ccc(Cl)cc1)Nc1ccc(C(=O)/C=C/c2ccc(Cl)cc2)cc1	IC50 (Falcipain 2 [2]): 2.6 µM; IC50 (Plasmodium falciparum [3]): 10 µM
> 10 µM	Cc1ccc(/C=C/C(=O)c2ccc(NC(=O)Nc3ccccc3)cc2)cc1	
	CCN(CC)CCCC(C)Nc1ccnc2cc(Cl)ccc12 (centres undefined) [CHLOROQUINE]	inhibition [6]: 86.6%; Inhibition (Mus musculus [7]): 5.15%
	CC(C)CC(=O)N[C@H](C(=O)N[C@H](C(=O)N[C@@H](CC(C)C)[C@@H](O)CC(=O)N[C@@H](C)C(=O)N[C@@H](CC(C)C)[C@@H](O)CC(=O)O)C(C)C)C(C)C [PEPSTATIN]	Inhibition (Mus musculus [8]): 91.91%
> 10 µM	O=C(Nc1ccccc1)Nc1ccc(C(=O)/C=C/c2ccc(F)cc2F)cc1	
	O=C(Nc1ccc(Cl)cc1)Nc1ccc(C(=O)/C=C/c2ccc3c(c2)OCO3)cc1	IC50 (Falcipain 2 [2]): 2.5 µM; IC50 (Plasmodium falciparum [3]): 10 µM
> 10 µM	O=C(Nc1ccccc1)Nc1cccc(C(=O)/C=C/c2ccc(Cl)cc2)c1	
	CC(=O)N[C@@H](CC(C)C)C(=O)N[C@@H](CC(C)C)C(=O)N[C@H](C=O)CCCNC(=N)N [LEUPEPTIN]	IC50 (Falcipain 2 [2]): 0.0058 µM; Inhibition (Mus musculus [8]): 87.02%; IC50 (Plasmodium falciparum [3]): 6.26 µM
> 10 µM	O=C(Nc1ccccc1)Nc1ccc(C(=O)/C=C/c2ccc(Cl)cc2Cl)cc1	

IC50 (Plasmodium falciparum [1])	Structure (SMILES)	further results
	O=C(Nc1ccc(Cl)cc1)Nc1ccc(C(=O)/C=C/c2ccc(F)cc2F)cc1	Inhibition (Mus musculus [4]): 33.04%; IC50 (Falcipain 2 [2]): 2.6 µM; IC50 (Plasmodium falciparum [3]): 8 µM
> 10 µM	O=C(Nc1ccccc1)Nc1ccc(C(=O)/C=C/c2ccc3c(c2)OCO3)cc1	
	Cc1ccc(/C=C/C(=O)c2cccc(NC(=O)Nc3ccccc3)c2)cc1	Inhibition (Mus musculus [4]): 74.93%; IC50 (Falcipain 2 [5]): No significant effect; IC50 (Plasmodium falciparum [3]): 2.74 µM
> 10 µM	O=C(Nc1ccccc1)Nc1ccc(C(=O)/C=C/c2ccccn2)cc1	
> 10 µM	COc1ccc(/C=C/C(=O)c2cccc(NC(=O)Nc3ccccc3)c2)c(OC)c1	
	O=C(Nc1ccc(Cl)cc1)Nc1ccc(C(=O)/C=C/c2ccccc2)cc1	IC50 (Falcipain 2 [2]): 3.8 µM; IC50 (Plasmodium falciparum [3]): 9 µM
> 10 µM	COc1ccc(NC(=O)Nc2ccc(C(=O)/C=C/c3ccc(F)cc3F)cc2)cc1	
> 10 µM	COc1ccc(NC(=O)Nc2ccc(C(=O)/C=C/c3ccc(Cl)cc3)cc2)cc1	
> 10 µM	COc1ccc(NC(=O)Nc2ccc(C(=O)/C=C/c3ccc(F)cc3)cc2)cc1	
> 10 µM	O=C(Nc1ccccc1)Nc1cccc(C(=O)/C=C/c2ccc3c(c2)OCO3)c1	
> 10 µM	COc1cc(/C=C/C(=O)c2ccc(NC(=O)Nc3ccccc3)cc2)cc(OC)c1OC	
> 10 µM	COc1ccc(/C=C/C(=O)c2ccc(NC(=O)Nc3ccc(Cl)cc3)cc2)c(OC)c1	
	COc1cc(/C=C/C(=O)c2cccc(NC(=O)Nc3ccccc3)c2)cc(OC)c1OC	Inhibition (Mus musculus [4]): 51.45%; IC50 (Falcipain 2 [5]): No significant effect; IC50 (Plasmodium falciparum [3]): 1.76 µM
> 10 µM	COc1ccc(NC(=O)Nc2ccc(C(=O)/C=C/c3cc(OC)c(OC)c(OC)c3)cc2)cc1	
> 10 µM	COc1ccc(NC(=O)Nc2ccc(C(=O)/C=C/c3ccc4c(c3)OCO4)cc2)cc1	
> 10 µM	COc1ccc(NC(=O)Nc2ccc(C(=O)/C=C/c3ccc(C)cc3)cc2)cc1	
> 10 µM	O=C(Nc1ccccc1)Nc1ccc(C(=O)/C=C/c2ccc(F)cc2)cc1	
> 10 µM	COc1ccc(NC(=O)Nc2ccc(C(=O)/C=C/c3ccc(Cl)cc3Cl)cc2)cc1	
	O=C(Nc1ccccc1)Nc1cccc(C(=O)/C=C/c2ccc(Br)cc2)c1	Inhibition (Mus musculus [4]): 66.58%; IC50 (Falcipain 2 [5]): No significant effect; IC50 (Plasmodium falciparum [3]): 2.1 µM
> 10 µM	COc1ccc(/C=C/C(=O)c2ccc(NC(=O)Nc3ccc(Cl)cc3)cc2)cc1	
> 10 µM	O=C(Nc1ccccc1)Nc1ccc(C(=O)/C=C/c2ccccc2)cc1	
> 10 µM	O=C(Nc1ccccc1)Nc1cccc(C(=O)/C=C/c2ccccc2)c1	
> 10 µM	COc1ccc(/C=C/C(=O)c2cccc(NC(=O)Nc3ccccc3)c2)cc1	
> 10 µM	COc1ccc(/C=C/C(=O)c2ccc(NC(=O)Nc3ccccc3)cc2)c(OC)c1	
